# thrombin 1536 = human alpha-thrombin inhibitors, primary screen, counter-screen for coagulation protease inhibitor project, biochemical, 1536-well, fluorogenic AMC substrate; Prothrombin (Homo sapiens), P00734; Boc-VPR-AMC fluorogenic substrate cleavage; inhibition, % at 5 µM; actives 0.26% (n = 220,000); AID 1046, 2008;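 active = inhibition at or above 40%; inactive = inhibition below 40%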
#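 Material: human alpha-thrombin protein; Also added: Boc-VPR-AMC substrate, 15 µM final; Timing: enzyme reaction carried out at room temperature; Signal: fluorescence, ex 355 nm, em 460 nm; Measure: % inhibition of thrombin; Controls: enzyme without compound as high, wells lacking enzyme as low.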
# KLK5 inh = human KLK5 protease inhibitors, primary screen, biochemical, 1536-well; Kallikrein-5 (Homo sapiens), Q9Y337; actives 0.59% (n = 210,000); inhibition, % at 5 µM; recombinant hK5, fluorogenic AMC substrate cleavage;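 active = inhibition of 40% or more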
# FXIa inh = human FXIa protease inhibitors, primary screen, biochemical, 1536-well; purified FXIa, Boc-Glu-Ala-Arg-AMC fluorogenic substrate; AID 798, 2007; actives 0.14% (n = 220,000); inhibition, % at 5 µM; Coagulation factor XI (Homo sapiens), P03951;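 active = inhibition of at least 40%; inactive = inhibition below 40%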;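 also: fluorescence of freed AMC excited at 355 nm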
# FXIIa inh = human FXIIa protease inhibitors, primary screen, biochemical, 1536-well; AID 800, 2007; purified FXIIa, Boc-QGR-AMC fluorogenic substrate, 2 h; inhibition, % at 5 µM; Coagulation factor XII (Homo sapiens), P00748; actives 0.3% (n = 220,000); in the data active = inhibition above about 40%
# Calpain2 inh = inhibitors of pig calpain II, primary screen, biochemical, fluorogenic peptide substrate, 1536-well; inhibition, % at 16 µM; purified calpain II, 30 min; actives 0.37% (n = 220,000); AID 1236, 2008;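 active = inhibition above about 50%, limit read from the data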
# Hits are given with their value; – = inactive; · = not tested or not shown; ! = not confirmed by another sample. A selection: hits, their analogues and other compounds. The true share with any hit is near 1.4%.
SMILES,thrombin 1536,KLK5 inh,FXIa inh,FXIIa inh,Calpain2 inh
COc1ccc(C(=O)N(C)c2c(C)n(C)n(-c3ccccc3)c2=O)cc1OC,–,–,–,–,70
Cc1nn(-c2ccccc2)c(Cl)c1CN(C(=O)CCl)c1ccc(Cl)cc1,–,45,–,–,–
CC1C/C(=N/Nc2ccc([N+](=O)[O-])cc2[N+](=O)[O-])CC(C)(C)C1 (configuration not stated),–,–,–,–,–
Cc1ccc(S(=O)(=O)NC(=O)N2CCC(C)CC2)cc1,50,–,–,–,–
COc1ccc(NCc2nnc(SCC(=O)Nc3nc(-c4ccccc4)cs3)n2-c2ccccc2)cc1,–,–,–,–,–
O=C(CCN1C(=O)C2C3C=CC(C3)C2C1=O)NC1CCCc2ccccc21 (configuration not stated),–,53,–,–,–
CCOC(=O)N1CCN(C(=O)CSCC(=O)Nc2nc(-c3ccc(OC)cc3)cs2)CC1,–,–,–,–,–
COc1ccc(C(=O)NCC(c2cccnc2)N2CCN(c3ccc(F)cc3)CC2)cc1OC (configuration not stated),–,–,–,–,–
c1ccc(-c2cc3c(ccc4nonc43)nn2)cc1,–,–,–,–,–
C=CCOC(=O)c1ccc(-n2cnc(C)n2)nc1,–,–,–,–,–
COc1cc(C(=O)Nc2ccc(-n3cnnn3)c(C)c2)cc(OC)c1OC,–,–,–,–,–
COc1ccc(NC(=O)Nc2ccc(F)cc2F)cc1,–,–,–,–,–
Cc1cc(C)c(S(=O)(=O)Nc2ccc3c(c2)CCC3)c(C)c1,–,–,–,–,51
CS(=O)(=O)c1ccc2nc(NC(=O)c3cc(-c4ccccc4)nn3-c3ccccc3)sc2c1,–,–,–,–,–
O=C(O)CCCC(=O)N1N=C(c2ccccc2)CC1c1cccs1 (configuration not stated),–,–,49,–,–
O=c1[nH]nc(SCc2nc3ccccc3s2)n1C1CC1,–,–,–,–,–
CC(C)Nc1nnc(Sc2ccc(Cl)cc2[N+](=O)[O-])s1,–,–,–,–,71
CC(C)Sc1nc2c([nH]c3ccccc32)c(=O)n1C,–,–,–,–,81.9
Cc1ccc(N2C(=O)N(CC(=O)C(C)(C)C)c3ccccc3S2(=O)=O)cc1,–,–,–,–,–
O=c1[nH]c2ccc(Cl)cc2c(-c2ccccc2)c1N1CCOCC1,42.6,–,–,–,–
O=C(CSc1nc(-c2ccc(F)cc2)nc2c1Cc1ccccc1O2)Nc1cccc(C(=O)O)c1,–,–,–,–,59.0
Cc1ccc2c(c1)c1c3n2CCCNC3CCC1 (configuration not stated),41,–,–,–,–
O=C(O)C1C2C=CC(O2)C1C(=O)Nc1ccc(S(=O)(=O)Nc2ccccc2)cc1 (configuration not stated),–,–,–,–,–
CC(C)C(NS(=O)(=O)c1ccccc1)C(=O)OCc1cc([N+](=O)[O-])cc2c1OCOC2 (configuration not stated),48,–,–,–,–
CCOCC(=O)Nc1ccc(S(=O)(=O)Nc2ncccn2)cc1,–,–,–,52.9,–
SMILES,thrombin 1536,KLK5 inh,FXIa inh,FXIIa inh,Calpain2 inh
O=C(CSc1nc2nc[nH]c2c(=O)[nH]1)NC1CCCCC1,45.8,–,–,–,–
COc1cc(NC(=S)NCCC(c2ccccc2)c2ccccc2)cc(OC)c1,–,–,–,–,–
O=C(COc1ccccc1C(=O)O)Nc1ccc(SC(F)F)cc1,48,·,–,–,–
Cc1cc(C)cc(N(CC(=O)NC(C)(C)C)C(=O)CNC(=O)c2cccs2)c1,–,–,–,–,–
Cc1cc2c(C)nc(N/N=C/c3ccc([N+](=O)[O-])cc3)nc2o1,–,50,–,–,–
CC(OC(=O)c1ccccc1Nc1ccc(SC(F)F)cc1)C(N)=O (configuration not stated),–,–,–,–,68
CCc1ccc(NC(=O)COC(=O)CCc2nc3cc(S(=O)(=O)N(CC)CC)ccc3n2C)cc1,–,57.6,–,–,–
CCOC(=O)C(=O)Nc1ccc(S(=O)(=O)Nc2ncccn2)cc1,–,–,–,–,–
c1ccc(OCCn2c(-c3ccco3)nc3ccccc32)cc1,–,–,–,–,–
